MEKK3 PB1 HTS = modulators (inhibitors or enhancers) of MEK5 binding to human MEKK3 PB1 domain | bead-based flow cytometry, Alexa488-MEK5 binding to MEKK3; actives lie on both sides; 0 = blocked by unlabeled MEK5, 100 = vehicle | binding response (% of control), % at 10 µM | hit rate 1.4% among 290,000;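 active = binding response more than 3 SD above or below the average of its plate-row segment, actives on both sides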;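 note: Alexa488 bead fluorescence after subtracting the streptavidin-only scavenger bead signal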
PREPL inh = inhibitors of human prolyl oligopeptidase-like enzyme PREPL; Q4J6C6; recombinant PREPL, fluorescence polarization activity-based probe; inhibition, % at 5.96 µM; hit rate 0.68% among 320,000; AID 2751; in the data active = inhibition above about 43%;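 note: 0% = enzyme with DMSO and 100% = wells lacking enzyme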
Apaf1 inhib = human Apaf-1 inhibition. O14727. reconstituted apoptosome caspase-3 activity, DEVD-Rh110 fluorescence. inhibition, % at 20 µM. hit rate 0.71% among 330,000. AID 489030; active = inhibition of at least 40% at 20 µM;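 note: plate controls were DMSO wells for no effect and DEVD-CHO caspase inhibitor wells for full effect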
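Material: reconstituted apoptosome with Apaf-1, cytochrome c, caspase-9, procaspase-3, dATP. Technique: Rh110 fluorescence intensity. Buffer or medium: pH 7.5 Hepes buffer with CHAPS, BSA, DTT. Times: 30 min plus 50 min, RT.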
MEKK2mut PB1 HTS = signal of MEK5 binding to mutant human MEKK2 PB1 domain; bead flow cytometry, Alexa488-MEK5 binding to MEKK2 mutant; percent response, % at 10 µM; hit rate 0.35% among 290,000; AID 1530; in the data active = percent response above about 24%, passing the limit was not always enough
MEKK2 WT-MEK5 = raises or lowers MEK5 binding to wildtype human MEKK2 PB1 domain; Q9Y2U5; bead flow cytometry, Alexa488-MEK5 binding to MEKK2 WT; actives lie on both sides; binding response (% of control), % at 10 µM; hit rate 1.1% among 290,000; AID 1531; in the data active = binding response below about 67% or above about 130%
UBC13 polyUb = blocks human UBC13 polyubiquitin chain formation. P61088. TR-FRET. inhibition, % at 20 µM. hit rate 0.47% among 330,000. AID 485273; in the data active = inhibition above about 45%, passing the limit was not always enough
Target sequence (P61088 whole entry, looked up): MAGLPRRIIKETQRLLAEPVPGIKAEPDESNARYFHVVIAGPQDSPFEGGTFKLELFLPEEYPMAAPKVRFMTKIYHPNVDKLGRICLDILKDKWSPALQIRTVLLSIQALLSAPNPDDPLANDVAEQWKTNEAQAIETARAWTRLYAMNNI
MEKK2wt confirm = raises or lowers MEK5 binding to wildtype human MEKK2, retest; shares compounds with MEKK3 PB1 HTS; bead flow cytometry, Alexa488-MEK5 binding to MEKK2 WT; actives lie on both sides; binding response (% of control), % at 10 µM; hit rate 2.4% among 5,900; AID 1892; in the data active = binding response below about 16% or above about 210%; inactive = in between
MEKK2mut confirm = signal of MEK5 binding to mutant human MEKK2, retest. shares compounds with MEKK3 PB1 HTS. bead flow cytometry, Alexa488-MEK5 binding to MEKK2 mutant. percent response, % at 10 µM. hit rate 2% among 5,900. AID 1893; in the data active = percent response mostly above about 71%, no sharp cut-off; inactive = mostly below about 38%;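 note: higher means compound restores mutant binding toward wildtype level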
MEKK3 confirm = MEKK3-MEK5 PB1 inhibition, single concentration confirmation | shares compounds with MEKK3 PB1 HTS | bead flow cytometry, Alexa488-MEK5 binding to MEKK3; active compounds read low | binding response (% of control), % at 10 µM | hit rate 1.8% among 5,900;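 active = binding response below 72% of control, or above a set upper limit, though filed actives all read lower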;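 note: 100% = DMSO only wells and 0% = binding blocked by excess unlabeled MEK5; lower values mean stronger disruption of MEK5 binding to MEKK3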
* hit, by the source's call; [ ] = dose if it differs, or a comment. An excerpt weighted towards active compounds, which were near 3.1% of everything screened.

For COc1ccc(-c2nc(-c3cccc(C)c3)nc(N3CCN(C)CC3)c2C#N)cc1 the results were MEKK3 PB1 HTS 107, PREPL inh -8, Apaf1 inhib 33, MEKK2mut PB1 HTS 32*, MEKK2 WT-MEK5 144, UBC13 polyUb 41, MEKK2wt confirm 149, MEKK2mut confirm 38 and MEKK3 confirm 108.
Screening CC(=O)c1c(C)[nH]c(C(=O)CSc2nnc(-c3ccco3)o2)c1C returned MEKK3 PB1 HTS 152*, PREPL inh -9, Apaf1 inhib -6, MEKK2mut PB1 HTS 7, MEKK2 WT-MEK5 127, UBC13 polyUb 0, MEKK2wt confirm 97, MEKK2mut confirm -6 and MEKK3 confirm 100.
Screening COc1cc(/C=N/NC(=O)COc2cc(C)cc(C)c2)ccc1OS(=O)(=O)c1ccc(C)cc1 returned MEKK3 PB1 HTS 135*, PREPL inh -18, Apaf1 inhib 13, MEKK2mut PB1 HTS 0, MEKK2 WT-MEK5 98, UBC13 polyUb -8, MEKK2wt confirm 98, MEKK2mut confirm 1 and MEKK3 confirm 101.
For C=CCN1C(=O)/C(=C/c2ccc(-c3ccc(F)cc3)o2)SC1=S the results were MEKK3 PB1 HTS 49*[inhibitor], PREPL inh 0, Apaf1 inhib -1, MEKK2mut PB1 HTS -10, MEKK2 WT-MEK5 18*[inhibitor], UBC13 polyUb -134, MEKK2wt confirm 26, MEKK2mut confirm -32 and MEKK3 confirm 62*.
O=C(C1=C[C@H](c2ccccc2)C[C@H](OCCCCO)O1)N1CCN(Cc2ccc3c(c2)OCO3)CC1 was read as MEKK3 PB1 HTS 94, PREPL inh 22, Apaf1 inhib 1, MEKK2mut PB1 HTS -2, MEKK2 WT-MEK5 94 and UBC13 polyUb 9.
Screening Cc1cc(C)cc(NC(=O)COC(=O)CCc2ccc(S(=O)(=O)N3CCOCC3)cc2)c1 returned MEKK3 PB1 HTS 104, PREPL inh 3, Apaf1 inhib 16, MEKK2mut PB1 HTS -1, MEKK2 WT-MEK5 98 and UBC13 polyUb -6.
For Cc1ccsc1C(=O)N1CCN(S(=O)(=O)c2cccc(F)c2)CC1 the results were PREPL inh 7, Apaf1 inhib 20 and UBC13 polyUb -2.
For COc1ccc(/C=N\NC(=O)CC(=O)Nc2cccc(Cl)c2)cc1OC the results were MEKK3 PB1 HTS 73*[inhibitor], PREPL inh 5, Apaf1 inhib -4, MEKK2mut PB1 HTS -10, MEKK2 WT-MEK5 77, UBC13 polyUb -3, MEKK2wt confirm 103, MEKK2mut confirm 4 and MEKK3 confirm 103.
For CC(=NNC(=O)Cn1ccc(C(F)(F)F)n1)c1ccc(-n2ccnc2)cc1 the results were PREPL inh 1, Apaf1 inhib 9 and UBC13 polyUb 2.
For CCCCNC(=S)Nc1ccc(-c2nc3ccc(C)cc3s2)cc1 the results were MEKK3 PB1 HTS 134*, PREPL inh 4, Apaf1 inhib -2, MEKK2mut PB1 HTS 0, MEKK2 WT-MEK5 105, UBC13 polyUb -8, MEKK2wt confirm 105, MEKK2mut confirm 3 and MEKK3 confirm 107.
`COc1ccccc1NC(=S)Nc1ccc2cn[nH]c2c1` gave MEKK3 PB1 HTS 54, PREPL inh 16, Apaf1 inhib 16, MEKK2mut PB1 HTS 2, MEKK2 WT-MEK5 73 and UBC13 polyUb -13.
Cc1cc(C)c(C#N)c(SCC(=O)Nc2c(C)n(C)n(-c3ccccc3)c2=O)n1 was read as PREPL inh 10, Apaf1 inhib -4 and UBC13 polyUb -3.
Screening Cc1cccc(OCCCC(=O)NNC(=O)c2ccncc2)c1 returned Apaf1 inhib 2 and UBC13 polyUb 1.
Screening Cc1ccc(S(=O)(=O)CCC(=O)OCC(=O)c2cc(C)n(C)c2C)cc1 returned PREPL inh 6, Apaf1 inhib -5 and UBC13 polyUb 11.
Screening O=c1cc(N2CCC3(CC2)OCCO3)[nH]c(=O)n1-c1ccc(Br)cc1 returned MEKK3 PB1 HTS 51*[inhibitor], MEKK2mut PB1 HTS 2, MEKK2 WT-MEK5 102, MEKK2wt confirm 97, MEKK2mut confirm -2 and MEKK3 confirm 102.
`CCN(CC)c1ccc(/C=N/Nc2ccccc2)c(O)c1` gave MEKK3 PB1 HTS 106, PREPL inh 9, Apaf1 inhib 11, MEKK2mut PB1 HTS 13, MEKK2 WT-MEK5 136*, UBC13 polyUb -3, MEKK2wt confirm 102, MEKK2mut confirm 0 and MEKK3 confirm 105.
Screening N=C(N)c1ccc(OCCCCCOc2ccc(C(=N)N)cc2)cc1 returned MEKK3 PB1 HTS 69, PREPL inh 3, Apaf1 inhib -1, MEKK2mut PB1 HTS 12, MEKK2 WT-MEK5 150*, UBC13 polyUb 14, MEKK2wt confirm 97, MEKK2mut confirm -14 and MEKK3 confirm 66*.
Screening CCOc1ccc(-n2nc3cc(C)c(N)cc3n2)cc1 returned MEKK3 PB1 HTS 101, PREPL inh 4, Apaf1 inhib 26, MEKK2mut PB1 HTS 2, MEKK2 WT-MEK5 103 and UBC13 polyUb -3.
Screening Cc1cc(NC(=O)c2cccc([N+](=O)[O-])c2)n(-c2ccccc2)n1 returned MEKK3 PB1 HTS 101, PREPL inh 0, Apaf1 inhib -3, MEKK2mut PB1 HTS 1, MEKK2 WT-MEK5 99 and UBC13 polyUb 20.
Screening COc1cccc(-c2cc(C(F)(F)F)c3c(N)c(C#N)sc3n2)c1 returned PREPL inh 3, Apaf1 inhib -1 and UBC13 polyUb 19.
For COc1ccc(CN(C)C(=O)c2cc(S(=O)(=O)N3CCCCCC3)ccc2OC)cc1OC the results were MEKK3 PB1 HTS 102, PREPL inh 10, Apaf1 inhib 33, MEKK2mut PB1 HTS 2, MEKK2 WT-MEK5 103 and UBC13 polyUb 2.

Source: PubChem BioAssay (several laboratories)
